A short description of data set [1]: Effective permeability of the compound by PAMPA assay. The data set is classed as ADME. Details: unit not given here; call rule not given here. For orientation: PAMPA measures passive passage across an artificial lipid membrane.
Data set [2] deals with Escherichia coli. The experiment in a line: Antibacterial activity against Escherichia coli K-12 ATCC 25404 assessed as inhibition of biofilm formation after 2 hrs by confocal laser microscopic analysis. The class given is functional, organism-based. To be noted: for IC50: Escherichia coli, K-12 ATCC 25404, 2 h.
Data set [3] has as its system Escherichia coli. The experiment in a line: Inhibition of Escherichia coli FimH-mediated hemagglutinination of human red blood cells assessed as drug level required for > 90% inhibition of hemagglutinination after 30 mins by hemagglutinination inhibition assay.
In data set [4] the test system is Escherichia coli. The experiment in a line: Binding affinity to […] Escherichia coli FimH-lectine domain assessed as melting temperature at 100 uM by differential scanning fluorometric assay. The gist of the method: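 Untagged FimH lectin domain (residues 1–158 of UPEC J96 FimH), 5 µg in a 50 µl reaction of HBS (20mM HEPES pH 7.5, 150mM NaCl). Compound at 100µM final, diluted from DMSO stocks, with SYPRO Orange at 5X final. Controls were FimH alone plus 0.2% DMSO. Melt curve ran from 20–90°C in 0.5 °C steps of 15 s each, with fluorescence read on the HEX channel.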
(In general: In DSF a fluorescence change marks the thermal transition of the protein.)

Data set [5] is described as follows: Drug level in mouse urine at 50 mg/kg, po measured after 6 hrs. Further details: dose 50 mg/kg, route oral. To be noted: read-out: Drug uptake. The class given is ADME, organism-based. The gist of the method: (§1)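 Oral dosing in mice at 50 mg/kg. Plasma and urine sampled at 30 min and 1, 2, 3, 4, 6 h after dosing. Compound quantified by LC-MS/MS in selected reaction monitoring mode.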

Data set [6] is described as follows: Plasma concentration in mouse at 50 mg/kg, po measured after 6 hrs. The class given is ADME, organism-based. Details: dose 50 mg/kg, route oral. The gist of the method: as §1
For data set [7], the system named is Mus musculus. As to the kind of experiment: Ratio of drug uptake in mouse urine to plasma at 50 mg/kg, po measured after 6 hrs. To be noted: in vivo.
Data set [8] can be described thus: Binding affinity to biotinylated Escherichia coli FimH-lectin domain after 30 mins by biolayer interferometry method. Summed up: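 FimH lectin domain biotinylated 1:1, loaded at 50μg/ml in HBS (20mM HEPES pH 7.5, 150mM NaCl) onto streptavidin tips, biocytin-blocked. Compound applied as 7 twofold dilutions in HBS for 10 min association, then 30 min dissociation, 30°C with shaking. Referenced to biocytin-blocked pins for drift and nonspecific binding. Kd from global kinetic fitting.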
On the technique in general: BLI is a label-free optical method that tracks binding on a fibre tip over time.

Data set [9] has as its system Mus musculus. The experiment in a line: Stability in mouse urinary tract infection model assessed as hydrolysis of glycosidic bond at 10 to 200 mg/kg, po. The data set is classed as ADME, organism-based, Urine. Details: dose 10-200 mg/kg, route oral. The conditions noted are these: in vivo. The gist of the method:
(§2)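 Oral dosing in mice. Urine and plasma compound levels quantified by LC-MS/MS in selected reaction monitoring mode. The phenolic biphenyl hydrolysis product (R group) in urine was monitored at transition 285/254.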

A short description of data set [10]: Drug metabolism in mouse urine assessed as formation of phenolic biphenyl metabolite at 10 to 200 mg/kg, po. The data set is classed as ADME, organism-based. Details: dose 10-200 mg/kg, route oral. To be noted: in vivo. Summed up: as §2
The nature of data set [11]: Drug level in mouse urine at 100 mg/kg, po measured after 6 hrs. The class given is ADME, organism-based. Details: dose 100 mg/kg, route oral. To be noted: read-out: Drug uptake. The gist of the method:
as §2

Data set [12] can be described thus: Plasma concentration in mouse at 100 mg/kg, po measured after 6 hrs. The class given is ADME, organism-based. Further details: dose 100 mg/kg, route oral. Summed up:
as §2

The text below walks through data of ChEMBL document CHEMBL2057137, “Lead optimization studies on FimH antagonists: discovery of potent and orally bioavailable ortho-substituted biphenyl mannosides” (J Med Chem, 2012).

As for `CNC(=O)c1cc(C(=O)NC)cc(-c2ccc(O[C@H]3O[C@H](CO)[C@@H](O)[C@H](O)[C@@H]3O)c(C(F)(F)F)c2)c1`, in data set [1], the “log Pe” value is recorded as -6.27. In the data set on Escherichia coli [2], the IC50 (usually the point on the concentration scale where inhibition reaches its midpoint) was 43 nM. In addition, the EC>90 with Escherichia coli [3] is 0.008 µM. In addition, in the data set with Escherichia coli [4], the Tm is 76.2 °C. The concentration at 6 h in data set [5] amounted to 890 nM; in data set [6], 40 nM. Moreover, the Ratio in the data set on Mus musculus [7] came to 10.
On to `CNC(=O)c1cc(C(=O)NC)cc(-c2ccc(O[C@H]3O[C@H](CO)[C@@H](O)[C@H](O)[C@@H]3O)cc2)c1`, for which, in [1], the “log Pe” value is reported as -4.51. In [8], binding was characterised by a dissociation constant (Kd) of 0.14 nM. Also, in the data set with Escherichia coli [2], the MED stood at 0.74 µM and the IC50 was 740 nM. Also, in the data set with Escherichia coli [4], the Tm was determined as 74.4 °C. In addition, the Stability entry in the data set on Mus musculus [9] is “Unstable”. For the same molecule, in data set [10], the Drug metabolism result was “Active”. Further, the concentration at 6 h in [11] stood at 4850 nM. In [12], this molecule yielded a concentration at 6 h of 10 nM. In the data set on Mus musculus [7], the Ratio was 10.
`CNC(=O)c1cccc(-c2ccc(O[C@H]3O[C@H](CO)[C@@H](O)[C@H](O)[C@@H]3O)c(C)c2)c1`: the “log Pe” value in [1] is recorded as -3.89. For the same molecule, in the data set on Escherichia coli [2], the IC50 stood at 160 nM. Moreover, the EC>90 in the data set with Escherichia coli [3] was found to be 0.06 µM. In the data set with Escherichia coli [4], the Tm is 74.5 °C. Moreover, the results for the concentration at 6 h in data set [5] and in [6] were 4370 nM and 100 nM, respectively. Besides, the Ratio in the data set with Mus musculus [7] came out at 10.
`CNC(=O)c1cccc(-c2ccc(O[C@H]3O[C@H](CO)[C@@H](O)[C@H](O)[C@@H]3O)c(C(F)(F)F)c2)c1`: in the data set with Escherichia coli [2], the IC50 came to 130 nM. The EC>90 in the data set with Escherichia coli [3] is 0.03 µM. Further, the Tm with Escherichia coli [4] turned out to be 72.3 °C. The Ratio in the data set with Mus musculus [7] stood at 10.
`CNC(=O)c1cc(C(=O)NC)cc(-c2ccc(O[C@H]3O[C@H](CO)[C@@H](O)[C@H](O)[C@@H]3O)c(C)c2)c1`: the “log Pe” value in data set [1] was -8.46. Also, the IC50 with Escherichia coli [2] is 73 nM. Moreover, the EC>90 in the data set on Escherichia coli [3] stood at 0.016 µM. In addition, in the data set on Escherichia coli [4], the Tm is 75.8 °C. In addition, the Ratio with Mus musculus [7] amounted to 10.
